Measurements: ChEMBL document CHEMBL4024771, “Optimization of Orally Bioavailable Enhancer of Zeste Homolog 2 (EZH2) Inhibitors Using Ligand and Property-Based Design Strategies: Identification of Development Candidate …” (J Med Chem, 2018)
Values after ≈ are worked out from the molar mass of the structure shown. Active and inactive are the calls of the source. No cut-off for these calls is given here.

Experiments:
KARPAS-422 [1] = assay: Antitumor activity against human KARPAS422 cells harboring EZH2 Y641N mutant xenografted in mouse assessed as decrease in tumor growth at 100 mg/kg, po bid; format: functional, organism-based
[2] = molecular target: Histone-lysine N-methyltransferase EZH2 (Homo sapiens, UniProt Q15910, Y641N); assay: Inhibition of EZH2 Y641N mutant (unknown origin) using oligonucleosomes as substrate after 60 mins in presence of [3H]SAM by scintillation counting analysis
KARPAS-422 [3] = assay: Antiproliferative activity against human KARPAS422 cells after 72 hrs by resazurin assay; format: functional, cell-based; details: Homo sapiens, KARPAS-422, 72 h
[4] = Intrinsic clearance in human liver microsomes assessed per mg protein at 1 uM preincubated for 10 mins followed by NADPH addition measured after 45 mins by LC-MS/MS analysis; format: ADME, microsome; details: liver microsomes, read-out: CLH
Summary of the method: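 Test compound (1 μM) with pooled liver microsomes (0.8 mg/mL protein) in 100 mM potassium phosphate pH 7.4, 10 min preincubation, started with 2 mM NADPH, 45 min at 37 °C, in triplicate. Samples quenched with cold methanol containing buspirone internal standard, analysed by LC−MS/MS. CLint derived from t1/2 of parent loss (log-linear slope).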

[5] = Kinetic solubility of the compound; format: physicochemical; details: read-out: Kinetic_solubility
[6] = Passive permeability in MDCK cells at 2 uM after 90 mins by LC-MS/MS analysis; format: ADME, cell-based, Canis lupus familiaris; details: dog, MDCK; read-out: permeability
Summary of the method: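 Low-efflux MDCK cells (MDCK-LE) on 96-well inserts, used on day 4. Monodirectional transport of 2 μM drug in transport buffer with 0.1% DMSO at 37 °C. Donor and receiver sampled at 0 and 90 min for LC−MS/MS. Donor pH 6.5 and 7.4, receiver pH 7.4.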

Mus musculus [7] = assay: Toxicity in mouse xenografted with human KARPAS422 cells harboring EZH2 Y641N mutant assessed as change in body weight at 100 to 300 mg/kg, po bid; format: organism-based; details: in vivo
KARPAS-422 [8] = assay: Antitumor activity against human KARPAS422 cells harboring EZH2 Y641N mutant xenografted in mouse assessed as decrease in tumor regression at 100 mg/kg, sc qd measured 40 days post treatment termination on day 31; format: functional, organism-based
Mus musculus [9] = assay: In vivo inhibition of EZH2 in mouse xenografted with human KARPAS422 cells harboring EZH2 Y641N mutant assessed as reduction in H3K27me3 level in tumor at 100 mg/kg, sc qd measured 4 hrs post last dose on day 9 relative to control; format: functional; details: KARPAS-422, sc
Summary of the method: (§1)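 Mice bearing Karpas-422 (EZH2 Y641N) xenografts were dosed with crystalline suspension orally twice daily (7 h/17 h) or subcutaneously once daily. Tumors were collected on day 9, 4 h after the last dose, for H3K27me3 quantification.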

Mus musculus [10] = assay: In vivo inhibition of EZH2 in mouse xenografted with human KARPAS422 cells harboring EZH2 Y641N mutant assessed as reduction in H3K27me3 level in tumor at 300 mg/kg, po bid measured 4 hrs post last dose on day 9 relative to control; format: functional; details: KARPAS-422, po; summary of the method: as §1
Mus musculus [11] = assay: Time at which free plasma concentration stays above antiproliferative KARPAS422 cells IC90 level in mouse xenografted with human KARPAS422 cells at 300 mg/kg, po bid
[12] = Clearance in mouse hepatocytes assessed per million cells; format: ADME, cell-based, Hepatocyte; details: read-out: CLH
[13] = Clearance in rat hepatocytes assessed per million cells; format: ADME, cell-based, Hepatocyte; details: read-out: CLH
[14] = Clearance in rat at 2 mg/kg, iv; format: ADME, organism-based; details: in vivo
Cytochrome P450 1A2 = molecular target: T1, Cytochrome P450 1A2 (Homo sapiens, UniProt P05177); assay: Inhibition of CYP1A2 (unknown origin); format: ADME
T1 sequence (P05177 whole entry): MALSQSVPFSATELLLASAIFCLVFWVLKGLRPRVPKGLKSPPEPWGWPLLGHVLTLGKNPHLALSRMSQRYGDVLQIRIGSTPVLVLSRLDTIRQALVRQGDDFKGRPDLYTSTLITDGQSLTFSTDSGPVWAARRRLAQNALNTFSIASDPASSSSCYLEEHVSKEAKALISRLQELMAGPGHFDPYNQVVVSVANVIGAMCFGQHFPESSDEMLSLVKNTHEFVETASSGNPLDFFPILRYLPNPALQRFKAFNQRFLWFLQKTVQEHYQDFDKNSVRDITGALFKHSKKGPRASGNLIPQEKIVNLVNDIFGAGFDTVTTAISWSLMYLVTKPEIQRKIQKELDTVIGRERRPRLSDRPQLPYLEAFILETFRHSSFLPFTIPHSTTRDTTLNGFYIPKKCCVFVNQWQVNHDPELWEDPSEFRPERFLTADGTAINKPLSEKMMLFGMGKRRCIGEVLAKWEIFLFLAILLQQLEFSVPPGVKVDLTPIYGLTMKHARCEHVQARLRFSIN

Cytochrome P450 2C8 = molecular target: T2, Cytochrome P450 2C8 (Homo sapiens, UniProt P10632); assay: Inhibition of CYP2C8 (unknown origin); format: ADME
T2 sequence (P10632 whole entry): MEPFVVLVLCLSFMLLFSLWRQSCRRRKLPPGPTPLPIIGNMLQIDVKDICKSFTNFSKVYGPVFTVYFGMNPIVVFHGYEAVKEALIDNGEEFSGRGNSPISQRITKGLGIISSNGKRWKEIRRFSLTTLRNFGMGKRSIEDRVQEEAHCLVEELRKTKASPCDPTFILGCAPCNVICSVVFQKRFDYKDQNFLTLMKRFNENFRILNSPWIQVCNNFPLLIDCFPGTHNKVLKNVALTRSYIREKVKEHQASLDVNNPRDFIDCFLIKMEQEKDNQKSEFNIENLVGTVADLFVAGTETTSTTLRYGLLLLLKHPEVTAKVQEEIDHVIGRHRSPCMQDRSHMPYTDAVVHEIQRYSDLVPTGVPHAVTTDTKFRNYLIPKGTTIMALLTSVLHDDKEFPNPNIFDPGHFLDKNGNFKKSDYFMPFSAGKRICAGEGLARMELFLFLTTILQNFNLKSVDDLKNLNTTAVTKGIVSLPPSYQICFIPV

Cytochrome P450 2C9 = Cytochrome P450 2C9 (Homo sapiens, UniProt P11712); assay: Inhibition of CYP2C9 (unknown origin); format: ADME
Cytochrome P450 2C19 = Cytochrome P450 2C19 (Homo sapiens, UniProt P33261); assay: Inhibition of CYP2C19 (unknown origin); format: ADME
Cytochrome P450 3A4 = Cytochrome P450 3A4 (Homo sapiens, UniProt P08684); assay: Inhibition of CYP3A4 (unknown origin); format: ADME
Salmonella typhimurium = assay: Mutagenicity in Salmonella typhimurium by Ames assay; format: toxicity; details: salmonella enterica subsp. enterica serovar typhimurium
[15] = molecular target: T3, Histone-lysine N-methyltransferase EZH2 (Homo sapiens, UniProt Q15910); assay: Binding affinity to EZH2 (unknown origin)
Target sequence in this assay (Q15910 whole entry): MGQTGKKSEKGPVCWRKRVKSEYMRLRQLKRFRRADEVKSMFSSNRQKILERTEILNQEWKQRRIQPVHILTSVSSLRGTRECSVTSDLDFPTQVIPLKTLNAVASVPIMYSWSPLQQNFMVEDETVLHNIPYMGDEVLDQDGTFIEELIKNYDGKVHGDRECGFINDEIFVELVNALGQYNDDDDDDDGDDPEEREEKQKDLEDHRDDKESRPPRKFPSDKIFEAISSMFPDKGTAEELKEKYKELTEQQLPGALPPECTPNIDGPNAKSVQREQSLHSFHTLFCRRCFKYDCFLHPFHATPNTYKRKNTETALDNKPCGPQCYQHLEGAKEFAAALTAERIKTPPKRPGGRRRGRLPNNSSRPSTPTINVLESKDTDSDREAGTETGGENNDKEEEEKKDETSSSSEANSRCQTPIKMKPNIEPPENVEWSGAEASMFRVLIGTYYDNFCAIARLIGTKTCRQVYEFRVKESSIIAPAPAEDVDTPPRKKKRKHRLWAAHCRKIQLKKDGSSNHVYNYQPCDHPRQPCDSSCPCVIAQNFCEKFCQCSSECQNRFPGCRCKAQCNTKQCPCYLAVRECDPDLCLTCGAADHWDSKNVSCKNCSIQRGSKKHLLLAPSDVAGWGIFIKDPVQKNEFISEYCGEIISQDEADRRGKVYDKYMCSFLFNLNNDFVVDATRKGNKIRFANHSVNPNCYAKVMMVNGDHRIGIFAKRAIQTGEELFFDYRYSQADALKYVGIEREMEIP

[16] = Lipophilicity, log D of the compound at pH 7.4; details: buffer, pH 7.4, logD
[17] = molecular target: T3, Histone-lysine N-methyltransferase EZH2
Target sequence in this assay (Q15910 whole entry, looked up): as the sequence (Q15910 whole entry) above

[18] = test system: Histone-lysine N-methyltransferase EZH2 (Homo sapiens), Q15910 [Y641N]
Sequence of Histone-lysine N-methyltransferase EZH2 (Homo sapiens), Q15910 [Y641N] (Q15910 whole entry Y641N): as the sequence (Q15910 whole entry) above, with Y641N counted along it

Sequence of Cytochrome P450 2C19 (P33261 whole entry): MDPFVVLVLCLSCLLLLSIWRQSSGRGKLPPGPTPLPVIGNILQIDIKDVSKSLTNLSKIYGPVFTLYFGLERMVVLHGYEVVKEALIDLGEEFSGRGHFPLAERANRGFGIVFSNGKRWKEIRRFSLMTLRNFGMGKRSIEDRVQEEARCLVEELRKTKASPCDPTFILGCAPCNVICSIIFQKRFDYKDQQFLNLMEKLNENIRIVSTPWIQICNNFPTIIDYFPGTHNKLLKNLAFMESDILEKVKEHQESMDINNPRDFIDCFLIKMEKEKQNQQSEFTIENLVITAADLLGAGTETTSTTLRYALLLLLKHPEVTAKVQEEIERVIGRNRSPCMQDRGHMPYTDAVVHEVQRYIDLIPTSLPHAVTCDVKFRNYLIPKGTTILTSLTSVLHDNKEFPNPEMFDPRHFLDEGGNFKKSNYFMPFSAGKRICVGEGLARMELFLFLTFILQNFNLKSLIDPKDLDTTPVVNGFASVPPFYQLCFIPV
Sequence of Cytochrome P450 2C9 (P11712 whole entry): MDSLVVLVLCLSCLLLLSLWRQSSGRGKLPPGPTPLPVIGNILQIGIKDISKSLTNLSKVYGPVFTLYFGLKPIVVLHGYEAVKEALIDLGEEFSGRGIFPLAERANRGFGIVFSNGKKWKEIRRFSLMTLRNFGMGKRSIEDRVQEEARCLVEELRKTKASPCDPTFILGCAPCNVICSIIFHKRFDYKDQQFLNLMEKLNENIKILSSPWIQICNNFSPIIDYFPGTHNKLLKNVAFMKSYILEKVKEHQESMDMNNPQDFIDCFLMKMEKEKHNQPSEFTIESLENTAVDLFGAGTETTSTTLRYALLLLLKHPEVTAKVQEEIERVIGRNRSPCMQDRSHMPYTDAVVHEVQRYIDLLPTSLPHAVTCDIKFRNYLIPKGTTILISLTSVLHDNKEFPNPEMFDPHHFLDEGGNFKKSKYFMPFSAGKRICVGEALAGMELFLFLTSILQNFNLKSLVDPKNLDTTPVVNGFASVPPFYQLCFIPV
Sequence of Histone-lysine N-methyltransferase EZH2 (Homo sapiens, UniProt Q15910, Y641N) (Q15910 whole entry Y641N): as the sequence (Q15910 whole entry) above, with Y641N counted along it
Sequence of Cytochrome P450 3A4 (P08684 whole entry): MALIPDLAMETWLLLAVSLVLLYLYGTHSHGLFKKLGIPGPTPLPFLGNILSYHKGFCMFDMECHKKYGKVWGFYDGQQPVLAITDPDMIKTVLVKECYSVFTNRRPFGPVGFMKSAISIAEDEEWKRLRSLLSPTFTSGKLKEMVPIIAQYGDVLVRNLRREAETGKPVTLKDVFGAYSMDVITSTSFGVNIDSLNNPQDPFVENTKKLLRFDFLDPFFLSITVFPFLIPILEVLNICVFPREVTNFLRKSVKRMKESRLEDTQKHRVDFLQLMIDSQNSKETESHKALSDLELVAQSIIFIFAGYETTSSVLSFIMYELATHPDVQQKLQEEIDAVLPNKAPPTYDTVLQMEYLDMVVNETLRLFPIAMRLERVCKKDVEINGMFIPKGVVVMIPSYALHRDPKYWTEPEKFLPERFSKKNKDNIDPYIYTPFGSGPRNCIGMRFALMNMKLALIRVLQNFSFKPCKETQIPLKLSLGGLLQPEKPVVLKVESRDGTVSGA

## COc1cc(C)[nH]c(=O)c1CN1CCc2c(Cl)cc([C@H](OC)C3COC3)c(Cl)c2C1=O [MEVROMETOSTAT]
KARPAS-422 [1]
  TGI: Active
[2]
  Ki: < 0.1 nM
KARPAS-422 [3]
  IC50: 6 nM
  IC90: 60 nM
[4]
  microsomal CLint at 1 µM: 39 µL/min/mg
[5]
  solubility kinetic: 538 µM (≈ 251 µg/mL)
[6]
  Papp at […], 2 µM: 4.8 ×10⁻⁶ cm/s
Mus musculus [7]
  Activity: Non-Toxic
KARPAS-422 [8]
  Activity: Active
Mus musculus [9]
  inhibition in vivo at 100 mg/kg: 13.8%
Mus musculus [10]
  inhibition in vivo at 300 mg/kg: 47.9%
Mus musculus [11]
  Time: 24 h
[12]
  hepatocyte CLint: 60.1 µL/min/1e6 cells
[13]
  hepatocyte CLint: 109 µL/min/1e6 cells
[14]
  clearance: 70 mL/min/kg
Cytochrome P450 1A2
  IC50: > 30000 nM
Cytochrome P450 2C8
  IC50: > 30000 nM
Cytochrome P450 2C9
  IC50: > 30000 nM
Cytochrome P450 2C19
  IC50: > 30000 nM
Cytochrome P450 3A4
  IC50: > 30000 nM
Salmonella typhimurium
  Activity: Non-Toxic
[15]
  Ki: < 0.1 nM
[16]
  logD: 1.9
[17]
  T1/2: 22 h
[18]
  T1/2: 6 h
